Format in all cases: functional
Assay [1] in a line: Antioxidant activity assessed as ABTS radical scavenging activity after 15 mins by TEAC method. The gist of the method:
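ABTS radical cation formed from 7 mM ABTS with potassium persulfate (2.4 mM final), held 16 h dark at room temperature, then diluted with water to A734 0.700 ± 0.03. Samples in H2O-EtOH at 5-8 concentrations (0 to 20 µM final). A734 decrease read at 1, 2, 5, 10, 15 min, triplicate, with solvent blanks. Expressed as mM Trolox equivalent to 1.0 mM or 1 mg/mL sample.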

The nature of assay [2]: Antioxidant activity assessed as reduction of […]/ferricyanide complex after 20 mins. The gist of the method:
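Samples (0.02-1.0 mg) in water, mixed with […] phosphate buffer pH 6.6 and 1% potassium ferricyanide, 20 min at 50 °C. Reaction stopped with 10% TCA, centrifuged, and supernatant mixed with water and 0.1% FeCl3. A700 read against blank. Means of three independent samples fitted by linear regression. IC50 taken as the concentration giving an absorbance change of 0.50. α-Tocopherol and quercetin used as standards.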

In assay [3] the test system is Radical scavenging activity. In words: Antioxidant activity assessed as DPPH radical scavenging activity at 15 ug/mL after 30 to 45 mins. Summed up:
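Sample added to freshly prepared 0.004% DPPH in MeOH (final-volume ratio 50:950 µL), vortexed 15 s. Absorbance at 515 nm read at room temperature after 30-45 min, once steady state was reached. Triplicate. % inhibition = (1 − As/A0) × 100 against control. α-Tocopherol and quercetin used as standards.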
On the technique in general: DPPH is a stable violet radical that fades when it is reduced.

≈ marks a conversion by molar mass, not a printed value. Calls of active or inactive are those of the source. No cut-off for these calls is given here.

Take `O=C(/C=C/c1ccc(O[C@@H]2O[C@H](CO)[C@@H](O)[C@H](O)[C@H]2O)c(O)c1)O[C@@H]1O[C@H](CO)[C@@H](O)[C@H](O)[C@H]1O`: in assay [1], the Trolox equivalent antioxidant capacity (TEAC) came out at 1.06 mM. Moreover, the half-inhibitory concentration (IC50) (as a rule, the concentration at which inhibition is half-maximal) in assay [2] amounted to 95.9 µg/mL (≈ 190 µM).
Turning to `C[C@@H]1O[C@@H](Oc2cc(O)c3c(=O)c(O[C@@H]4O[C@H](CO)[C@@H](O)[C@H](O)[C@H]4O)c(-c4ccc(O[C@@H]5O[C@H](CO)[C@@H](O)[C@H](O)[C@H]5O)c(O)c4)oc3c2)[C@H](O)[C@H](O)[C@H]1O` [MORICANDIN], in assay [3], the Activity was 60%. Besides, the Trolox equivalent antioxidant capacity (TEAC) in assay [1] came out at 1.23 mM. Also, the IC50 in assay [2] is 48.1 µg/mL (≈ 62.3 µM).
Regarding `COC(=O)/C=C/c1cc(O)cc(O[C@@H]2O[C@H](CO)[C@@H](O)[C@H](O)[C@H]2O)c1`, the Trolox equivalent antioxidant capacity (TEAC) in assay [1] came out at 0.35 mM. Also, the IC50 in assay [2] turned out to be 630.8 µg/mL (≈ 1770 µM).
As for `O=C(/C=C/c1ccc(O)c(O)c1)O[C@@H]1O[C@H](CO)[C@@H](O)[C@H](O)[C@H]1O`, the Activity in assay [3] came to 72%. In addition, in assay [1], the Trolox equivalent antioxidant capacity (TEAC) came to 1.91 mM. Moreover, the IC50 in assay [2] is 33.5 µg/mL (≈ 97.9 µM).
Regarding `Cc1c(C)c2c(c(C)c1O)CC[C@@](C)(CCC[C@H](C)CCC[C@H](C)CCCC(C)C)O2` [ALPHA-TOCOPHEROL], in assay [3], the Activity is 87%. The IC50 in assay [2] is 106.9 µg/mL (≈ 248 µM).
Turning to `COC(=O)/C=C/c1ccc(O[C@@H]2O[C@H](CO)[C@@H](O)[C@H](O)[C@H]2O)c(O)c1`, in assay [1], the Trolox equivalent antioxidant capacity (TEAC) was determined as 0.89 mM. For the same compound, the IC50 in assay [2] was 486.2 µg/mL (≈ 1360 µM).
As for `OC[C@H]1O[C@@H](OCCc2ccccc2)[C@H](O)[C@@H](O)[C@@H]1O`, the result in assay [1] and in assay [2] was inactive.
For the compound `O=c1c(O)c(-c2ccc(O)c(O)c2)oc2cc(O)cc(O)c12` [QUERCETIN], the Activity in assay [3] was 87%; in assay [1] it was 4.26 mM. For the same compound, in assay [2], the IC50 was 24.4 µg/mL (≈ 80.7 µM).
For `O=C(O[C@@H]1O[C@H](CO)[C@@H](O)[C@H](O)[C@H]1O)c1ccc(O[C@@H]2O[C@H](CO)[C@@H](O)[C@H](O)[C@H]2O)cc1`, the Trolox equivalent antioxidant capacity (TEAC) in assay [1] is 0.28 mM. Further, in assay [2], the IC50 is 735.4 µg/mL (≈ 1590 µM).
Take `O=C(O[C@@H]1O[C@H](CO)[C@@H](O)[C@H](O)[C@H]1O)c1ccc(O)cc1`: the outcome in assay [1] and in assay [2] was inactive.

The record behind these values is ChEMBL document CHEMBL1158729, “Antioxidant phenolic glycosides from Moricandia arvensis” (J Nat Prod, 2005).
